In ChEMBL document CHEMBL2331548, “Identification of N-acyl 4-(3-pyridonyl)phenylalanine derivatives and their orally active prodrug esters as dual acting α4β1 and α4β7 receptor antagonists” (Bioorg Med Chem Lett, 2013):
pIC50: −log10 of the molar value. Values after ≈ are worked out from the molar mass of the structure shown.

Key:
Integrin alpha-4/beta-1 [1] = target: T1, Integrin alpha-4/beta-1 (Homo sapiens, UniProt P05556+P13612); assay: Inhibition of human VCAM1 binding to integrin alpha4beta1 receptor in human Ramos cells labeled with Calcein AM; assay type: cell-based
Summary of the method: (§1)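 Serially diluted compound tested for blocking adhesion of Calcein AM-labelled cells to recombinant human counter-ligand: RAMOS cells on VCAM-1 (α4β1) and RPMI 8866 cells on MAdCAM-1 (α4β7). Cells activated beforehand in Mn2+-containing binding buffer for maximal activation. IC50 taken from fluorescence; RO0270608 run on every plate, and relative potency expressed as fold versus this control because cell activity drifted with passage.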

Integrin alpha-4/beta-1 [2] = target: T1, Integrin alpha-4/beta-1; assay: Inhibition of human VCAM1 binding to integrin alpha4beta1 receptor in human Ramos cells labeled with Calcein AM relative to RO0270608; assay type: cell-based; summary of the method: as §1
[3] = target: Integrin alpha-4/beta-7 (Homo sapiens) (UniProt P13612+P26010); assay: Inhibition of human MAdCAM1 binding to integrin alpha4beta7 receptor in human RPMI 8866 cells labeled with Calcein AM relative to RO0270608; assay type: cell-based; summary of the method: as §1
Integrin alpha-4/beta-7 = target: T2, Integrin alpha-4/beta-7 (Homo sapiens, UniProt P13612+P26010); assay: Inhibition of human MAdCAM1 binding to integrin alpha4beta7 receptor in human RPMI 8866 cells labeled with Calcein AM; assay type: cell-based; summary of the method: as §1
T2 sequence (P13612 whole entry): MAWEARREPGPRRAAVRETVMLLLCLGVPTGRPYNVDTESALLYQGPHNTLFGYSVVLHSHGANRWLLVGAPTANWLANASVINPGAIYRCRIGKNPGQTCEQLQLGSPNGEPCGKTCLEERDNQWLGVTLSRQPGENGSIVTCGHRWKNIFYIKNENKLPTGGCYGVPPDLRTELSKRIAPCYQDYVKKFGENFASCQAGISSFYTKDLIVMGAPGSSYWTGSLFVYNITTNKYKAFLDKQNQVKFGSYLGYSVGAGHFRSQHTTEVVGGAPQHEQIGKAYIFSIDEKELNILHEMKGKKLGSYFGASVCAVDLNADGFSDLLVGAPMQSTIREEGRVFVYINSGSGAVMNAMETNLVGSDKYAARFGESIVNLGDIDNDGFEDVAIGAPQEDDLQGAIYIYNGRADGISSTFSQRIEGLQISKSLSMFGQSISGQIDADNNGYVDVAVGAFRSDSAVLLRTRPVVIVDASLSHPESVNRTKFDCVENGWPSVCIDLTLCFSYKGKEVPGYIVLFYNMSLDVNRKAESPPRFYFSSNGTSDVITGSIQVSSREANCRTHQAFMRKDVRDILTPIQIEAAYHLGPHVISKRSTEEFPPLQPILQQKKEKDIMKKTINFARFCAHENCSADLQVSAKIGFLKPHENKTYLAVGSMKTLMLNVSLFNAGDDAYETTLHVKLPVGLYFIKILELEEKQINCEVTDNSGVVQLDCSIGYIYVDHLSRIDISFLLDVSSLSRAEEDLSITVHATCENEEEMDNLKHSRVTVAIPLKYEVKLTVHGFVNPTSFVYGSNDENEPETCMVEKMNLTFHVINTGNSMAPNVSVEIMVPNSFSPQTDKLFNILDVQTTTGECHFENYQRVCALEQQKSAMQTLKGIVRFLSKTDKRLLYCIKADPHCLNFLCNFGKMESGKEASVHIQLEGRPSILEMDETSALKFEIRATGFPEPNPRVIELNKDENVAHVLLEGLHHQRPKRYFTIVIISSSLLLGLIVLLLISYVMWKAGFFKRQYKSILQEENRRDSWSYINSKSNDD
T2 sequence (P26010 whole entry): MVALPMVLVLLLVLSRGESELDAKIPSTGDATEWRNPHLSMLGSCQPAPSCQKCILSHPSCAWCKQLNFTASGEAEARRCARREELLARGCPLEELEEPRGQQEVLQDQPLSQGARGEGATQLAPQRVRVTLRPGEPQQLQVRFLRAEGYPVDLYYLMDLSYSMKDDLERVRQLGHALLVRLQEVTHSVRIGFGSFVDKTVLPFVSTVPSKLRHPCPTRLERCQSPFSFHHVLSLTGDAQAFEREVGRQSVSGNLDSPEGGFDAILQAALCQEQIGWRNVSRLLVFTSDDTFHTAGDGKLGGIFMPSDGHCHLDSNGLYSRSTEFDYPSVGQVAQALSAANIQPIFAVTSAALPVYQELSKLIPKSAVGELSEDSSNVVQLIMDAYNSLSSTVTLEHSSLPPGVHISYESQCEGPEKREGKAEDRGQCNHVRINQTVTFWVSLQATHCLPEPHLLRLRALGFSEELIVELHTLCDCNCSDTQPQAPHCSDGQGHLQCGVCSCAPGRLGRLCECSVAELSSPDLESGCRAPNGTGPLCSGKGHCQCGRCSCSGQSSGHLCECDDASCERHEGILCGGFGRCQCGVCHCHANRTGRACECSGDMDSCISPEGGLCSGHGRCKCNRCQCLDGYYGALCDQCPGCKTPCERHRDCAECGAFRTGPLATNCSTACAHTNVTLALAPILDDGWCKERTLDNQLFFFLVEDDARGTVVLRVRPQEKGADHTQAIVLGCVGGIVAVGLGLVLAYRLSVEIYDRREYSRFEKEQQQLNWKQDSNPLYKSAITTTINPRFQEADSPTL

[4] = Stability in simulated intestinal fluid at pH 7.5 assessed as half life; assay type: physicochemical; settings: for Stability: simulated gi fluid
[5] = Apparent permeability across human Caco2 cells; assay type: ADME, cell-based; settings: Caco-2
[6] = Solubility in simulated gastric fluid at pH 2.0; assay type: physicochemical
[7] = Stability in plasma (unknown origin) assessed as unchanged prodrug level; assay type: ADME, cell-free
[8] = Solubility in simulated intestinal fluid at pH 7.5; assay type: physicochemical
[9] = Oral bioavailability in rat; assay type: ADME, organism-based; settings: in vivo
hERG (KCNH2) = hERG (KCNH2) (Homo sapiens, UniProt Q12809); assay: Inhibition of human ERG
[10] = simulated gi fluid, BLD = below limit of detection
[11] = simulated gastric fluid, read-out: solubility

T1 sequence (P05556 whole entry, one chain of several): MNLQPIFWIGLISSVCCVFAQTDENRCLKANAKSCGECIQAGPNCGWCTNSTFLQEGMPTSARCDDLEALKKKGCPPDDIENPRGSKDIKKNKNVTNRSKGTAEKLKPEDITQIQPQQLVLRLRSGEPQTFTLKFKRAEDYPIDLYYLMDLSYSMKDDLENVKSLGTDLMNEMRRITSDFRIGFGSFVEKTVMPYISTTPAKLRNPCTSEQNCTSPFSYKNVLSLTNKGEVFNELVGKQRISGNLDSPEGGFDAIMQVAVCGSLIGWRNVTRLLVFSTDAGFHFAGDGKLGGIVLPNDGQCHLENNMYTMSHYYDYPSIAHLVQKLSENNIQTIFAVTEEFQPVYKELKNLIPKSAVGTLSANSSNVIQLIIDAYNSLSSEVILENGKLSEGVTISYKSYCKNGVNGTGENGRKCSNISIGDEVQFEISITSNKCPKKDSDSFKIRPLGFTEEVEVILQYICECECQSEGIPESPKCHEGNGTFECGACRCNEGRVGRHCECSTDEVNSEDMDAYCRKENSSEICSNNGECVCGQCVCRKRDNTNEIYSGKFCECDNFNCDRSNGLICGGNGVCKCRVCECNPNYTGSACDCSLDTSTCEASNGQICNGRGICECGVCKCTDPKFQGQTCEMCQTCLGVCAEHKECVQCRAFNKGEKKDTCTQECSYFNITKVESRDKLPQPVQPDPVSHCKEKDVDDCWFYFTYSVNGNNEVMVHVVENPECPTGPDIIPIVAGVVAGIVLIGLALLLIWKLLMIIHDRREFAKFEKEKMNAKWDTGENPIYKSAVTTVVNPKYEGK
hERG (KCNH2), sequence (Q12809 whole entry): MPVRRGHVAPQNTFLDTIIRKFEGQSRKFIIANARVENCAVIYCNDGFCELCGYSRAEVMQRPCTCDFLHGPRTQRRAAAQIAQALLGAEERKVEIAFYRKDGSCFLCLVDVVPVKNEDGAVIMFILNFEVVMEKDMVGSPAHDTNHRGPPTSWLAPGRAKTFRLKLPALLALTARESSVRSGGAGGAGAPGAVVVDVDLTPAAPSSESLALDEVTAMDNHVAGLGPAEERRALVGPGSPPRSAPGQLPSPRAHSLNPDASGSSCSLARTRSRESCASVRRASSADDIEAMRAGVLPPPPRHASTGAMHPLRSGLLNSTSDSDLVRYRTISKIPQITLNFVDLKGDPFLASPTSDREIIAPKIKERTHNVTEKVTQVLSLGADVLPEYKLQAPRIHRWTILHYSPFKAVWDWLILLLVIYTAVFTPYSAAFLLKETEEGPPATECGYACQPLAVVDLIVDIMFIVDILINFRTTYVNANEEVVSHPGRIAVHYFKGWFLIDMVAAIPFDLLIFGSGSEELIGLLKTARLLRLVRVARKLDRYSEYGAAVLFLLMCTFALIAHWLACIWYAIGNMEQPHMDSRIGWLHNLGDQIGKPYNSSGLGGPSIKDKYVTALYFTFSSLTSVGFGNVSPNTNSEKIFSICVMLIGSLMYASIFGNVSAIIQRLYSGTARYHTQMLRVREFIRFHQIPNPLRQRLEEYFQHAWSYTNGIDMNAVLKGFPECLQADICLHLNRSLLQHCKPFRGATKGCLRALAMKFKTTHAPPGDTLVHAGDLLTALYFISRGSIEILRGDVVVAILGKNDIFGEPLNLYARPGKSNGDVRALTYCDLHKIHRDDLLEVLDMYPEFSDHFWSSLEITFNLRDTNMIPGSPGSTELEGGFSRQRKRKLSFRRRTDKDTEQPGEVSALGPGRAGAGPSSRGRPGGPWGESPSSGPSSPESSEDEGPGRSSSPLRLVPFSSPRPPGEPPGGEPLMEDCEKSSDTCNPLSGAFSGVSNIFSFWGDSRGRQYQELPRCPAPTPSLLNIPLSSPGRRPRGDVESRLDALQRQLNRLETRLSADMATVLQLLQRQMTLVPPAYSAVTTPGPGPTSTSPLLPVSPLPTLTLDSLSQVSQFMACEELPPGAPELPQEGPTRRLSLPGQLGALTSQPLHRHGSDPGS

Row | Structure (SMILES) | pIC50 (Integrin alpha-4/beta-1 [1]) | Ratio IC50 (Integrin alpha-4/beta-1 [2]) | Ratio IC50 [3] | pIC50 (Integrin alpha-4/beta-7) | Papp [5] | also measured
1 | COc1ccc(Br)c(C(=O)N[C@@H](Cc2ccc(-c3cccn(C)c3=O)cc2)C(=O)O)c1 | 6.38 | – | – | – | – | –
2 | Cc1cccc(C(C)C)c1C(=O)N[C@@H](Cc1ccc(-c2c(C(F)(F)F)cc(C)n(C)c2=O)cc1)C(=O)O | 6.44 | 0.36 | 0.23 | 5.89 | – | –
3 | Cc1cccc(Cl)c1C(=O)N[C@@H](Cc1ccc(NC(=O)c2c(Cl)cccc2Cl)cc1)C(=O)O | 8.00 | – | – | 7.37 | – | –
4 | Cc1cc(C(F)(F)F)c(-c2ccc(C[C@H](NC(=O)c3c(Cl)cccc3Cl)C(=O)O)cc2)c(=O)n1Cc1ccccc1 | 6.25 | 0.12 | 0.96 | 6.22 | – | –
5 | COCCC1(C(=O)N[C@@H](Cc2ccc(-c3c(C(F)(F)F)cc(C)n(C)c3=O)cc2)C(=O)O)CCCC1 | 6.85 | 0.75 | 0.54 | 6.17 | – | –
6 | CCc1cccc(C)c1C(=O)N[C@@H](Cc1ccc(-c2c(C(F)(F)F)cc(C)n(C)c2=O)cc1)C(=O)O | 6.65 | 0.41 | 0.7 | 6.12 | – | –
7 | COCCOC(=O)[C@H](Cc1ccc(-c2c(C(F)(F)F)cc(C)n(C)c2=O)cc1)NC(=O)c1c(Cl)cccc1Cl | – | – | – | – | 49.9 ×10⁻⁶ cm/s | Stability [4]: Stable; solubility [6, 10]: BLD
8 | Cc1cccc(Cl)c1C(=O)N[C@@H](Cc1ccc(-c2c(C)cc(C(F)(F)F)n(C)c2=O)cc1)C(=O)O | 6.57 | 0.06 | 2.6 | 6.80 | – | –
9 | Cc1cc(C(F)(F)F)c(-c2ccc(C[C@H](NC(=O)c3c(Cl)cccc3Cl)C(=O)O)cc2)c(=O)[nH]1 | 6.09 | 0.08 | 0.65 | 6.09 | – | –
10 | Cc1cc(C(F)(F)F)c(-c2ccc(C[C@H](NC(=O)c3c(Cl)cccc3Cl)C(=O)OCC(O)CO)cc2)c(=O)n1C (some centres undefined) | – | – | – | – | 1.8 ×10⁻⁶ cm/s | Stability [4]: Stable; Stability [7]: Stable; solubility [8]: 140 µg/mL (≈ 233 µM); bioavailability [9]: 6%; solubility [6, 11]: 190 µg/mL (≈ 316 µM)
11 | Cc1cccc(Cl)c1C(=O)N[C@@H](Cc1ccc(-c2cccn(C)c2=O)cc1)C(=O)O | 6.24 | 0.03 | 0.46 | 6.16 | – | –
12 | Cc1cc(C(F)(F)F)n(C)c(=O)c1-c1ccc(C[C@H](NC(=O)c2c(Cl)cccc2Cl)C(=O)O)cc1 | 6.57 | 0.11 | 2.2 | 6.90 | – | –
13 | COCCCOC(=O)[C@H](Cc1ccc(-c2c(C(F)(F)F)cc(C)n(C)c2=O)cc1)NC(=O)c1c(Cl)cccc1Cl | – | – | – | – | 22.8 ×10⁻⁶ cm/s | bioavailability [9]: 2%
14 | CCn1c(C)cc(C(F)(F)F)c(-c2ccc(C[C@H](NC(=O)c3c(Cl)cccc3Cl)C(=O)O)cc2)c1=O | 6.95 | 0.4 | 1.9 | 7.21 | – | –
15 | CCCOC(=O)[C@H](Cc1ccc(-c2c(C(F)(F)F)cc(C)n(C)c2=O)cc1)NC(=O)c1c(Cl)cccc1Cl | – | – | – | – | 52.6 ×10⁻⁶ cm/s | Stability [4]: Stable; solubility [6, 10]: BLD
16 | Cc1cc(C(F)(F)F)c(-c2ccc(C[C@H](NC(=O)c3c(Cl)cccc3Cl)C(=O)O)cc2)c(=O)n1CC1CC1 | 6.33 | 0.03 | 0.34 | 5.91 | – | –
17 | CCN(CC)CCOC(=O)[C@H](Cc1ccc(-c2c(C(F)(F)F)cc(C)n(C)c2=O)cc1)NC(=O)c1c(Cl)cccc1Cl | – | – | – | – | 9.6 ×10⁻⁶ cm/s | half-life ([4]; simulated intestinal fluid): 30 min; bioavailability [9]: 12%; IC20 (hERG (KCNH2)): 11700 nM; solubility [6, 11]: > 5000 µg/mL
18 | Cc1cc(C(F)(F)F)c(-c2ccc(C[C@H](NC(=O)c3c(Cl)cccc3Cl)C(=O)OCC(C)C)cc2)c(=O)n1C | – | – | – | – | 32.5 ×10⁻⁶ cm/s | Stability [4]: Stable; solubility [6, 10]: BLD
19 | Cc1cccc(Cl)c1C(=O)N[C@@H](Cc1ccc(-c2c(C(F)(F)F)cc(C)n(C)c2=O)cc1)C(=O)O | 7.32 | 0.47 | 3.5 | 6.81 | – | –
20 | Cc1cc(C(F)(F)F)c(-c2ccc(C[C@H](NC(=O)c3c(Cl)cccc3Cl)C(=O)OCC(=O)N(C)C)cc2)c(=O)n1C | – | – | – | – | 6.3 ×10⁻⁶ cm/s | Stability [4]: Stable; solubility [8]: 0.7 µg/mL (≈ 1.14 µM); solubility [6, 11]: 0.8 µg/mL (≈ 1.31 µM)
21 | Cc1ccn(C)c(=O)c1-c1ccc(C[C@H](NC(=O)c2c(Cl)cccc2Cl)C(=O)O)cc1 | 7.05 | 0.37 | 1.6 | 6.75 | – | –
22 | Cc1cccc(Cl)c1C(=O)N[C@@H](Cc1ccc(-c2c(C)ccn(C)c2=O)cc1)C(=O)O | 6.65 | 0.23 | 0.68 | 6.44 | – | –
23 | CC(=O)OC(C)OC(=O)[C@H](Cc1ccc(-c2c(C(F)(F)F)cc(C)n(C)c2=O)cc1)NC(=O)c1c(Cl)cccc1Cl (some centres undefined) | – | – | – | – | 27.5 ×10⁻⁶ cm/s | Stability [4]: Stable; solubility [8]: 4 µg/mL (≈ 6.52 µM); bioavailability [9]: 17%
24 | Cc1cc(C(F)(F)F)c(-c2ccc(C[C@H](NC(=O)c3c(Cl)cccc3Cl)C(=O)OCC3CCOC3)cc2)c(=O)n1C (some centres undefined) | – | – | – | – | 76.4 ×10⁻⁶ cm/s | Stability [4]: Stable; solubility [8]: 0.03 µg/mL (≈ 0.0491 µM); solubility [6, 11]: 0.03 µg/mL (≈ 0.0491 µM)
